ChEMBL document CHEMBL4257488, “Synthesis and evaluation of nuciferine and roemerine enantiomers as 5-HT2 and α1 receptor antagonists” (Medchemcomm, 2018)

Experiments:
[1] = species on record: Homo sapiens; experiment: Selectivity ratio of Kb for human adrenergic alpha1D receptor to Kb for human adrenergic alpha1A receptor
Procedure, shortened: (§1)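 Ratio of the Kb at receptor Y to the Kb at receptor X. Each Kb came from TGFα-shedding antagonist curves in transfected HEK293 cells, converted from IC50 with the modified Gaddum equation IC50/([A]/EC50 − 1).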

[2] = biological target: 5-hydroxytryptamine receptor 2B (Homo sapiens) (UniProt P41595); experiment: Antagonist activity at human 5-HT2B receptor expressed in HEK293 cells assessed as inhibition of serotonin-induced receptor activation preincubated for 15 mins followed by serotonin addition and measured after 1 hr by TGFalpha shedding assay; assay type: functional, cell-based
Procedure, shortened: (§2)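 HEK293 cells were co-transfected with the receptor construct and alkaline phosphatase-tagged TGFα, then seeded in HBSS. Cells were pretreated 15 min with compound (0.1 nM–30 µM final), then given serotonin at final 1 µM (5-HT2A) or 0.1 µM (5-HT2B, 5-HT2C) for 1 h at 37 °C. Kb came from IC50 via the modified Gaddum equation.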

[3] = species on record: Homo sapiens; experiment: Selectivity ratio of Kb for human adrenergic alpha1B receptor to Kb for human adrenergic alpha1A receptor; procedure, shortened: as §1
[4] = biological target: T1, Alpha-1B adrenergic receptor (Homo sapiens) (UniProt P35368); experiment: Antagonist activity at human adrenergic alpha1B receptor expressed in HEK293 cells assessed as inhibition of noradrenaline-induced receptor activation preincubated for 15 mins followed by noradrenaline addition and measured after 1 hr by TGFalpha shedding assay
T1 sequence (whole entry): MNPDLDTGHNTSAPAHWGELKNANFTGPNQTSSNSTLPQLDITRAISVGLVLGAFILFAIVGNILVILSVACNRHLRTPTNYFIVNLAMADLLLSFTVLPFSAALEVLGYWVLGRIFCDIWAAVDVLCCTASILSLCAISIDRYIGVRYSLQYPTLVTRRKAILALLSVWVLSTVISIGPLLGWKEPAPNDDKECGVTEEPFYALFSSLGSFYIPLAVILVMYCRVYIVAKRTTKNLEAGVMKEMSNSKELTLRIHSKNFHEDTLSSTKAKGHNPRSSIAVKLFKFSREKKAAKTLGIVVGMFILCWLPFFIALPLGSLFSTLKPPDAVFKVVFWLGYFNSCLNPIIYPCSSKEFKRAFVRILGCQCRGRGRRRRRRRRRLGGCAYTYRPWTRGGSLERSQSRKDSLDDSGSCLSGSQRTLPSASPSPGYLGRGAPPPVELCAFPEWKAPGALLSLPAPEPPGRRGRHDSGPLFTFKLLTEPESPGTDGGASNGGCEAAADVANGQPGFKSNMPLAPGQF

[5] = biological target: T2, Alpha-1A adrenergic receptor (Homo sapiens) (UniProt P35348); experiment: Antagonist activity at human adrenergic alpha1A receptor expressed in HEK293 cells assessed as inhibition of noradrenaline-induced receptor activation preincubated for 15 mins followed by noradrenaline addition and measured after 1 hr by TGFalpha shedding assay
T2 sequence (whole entry): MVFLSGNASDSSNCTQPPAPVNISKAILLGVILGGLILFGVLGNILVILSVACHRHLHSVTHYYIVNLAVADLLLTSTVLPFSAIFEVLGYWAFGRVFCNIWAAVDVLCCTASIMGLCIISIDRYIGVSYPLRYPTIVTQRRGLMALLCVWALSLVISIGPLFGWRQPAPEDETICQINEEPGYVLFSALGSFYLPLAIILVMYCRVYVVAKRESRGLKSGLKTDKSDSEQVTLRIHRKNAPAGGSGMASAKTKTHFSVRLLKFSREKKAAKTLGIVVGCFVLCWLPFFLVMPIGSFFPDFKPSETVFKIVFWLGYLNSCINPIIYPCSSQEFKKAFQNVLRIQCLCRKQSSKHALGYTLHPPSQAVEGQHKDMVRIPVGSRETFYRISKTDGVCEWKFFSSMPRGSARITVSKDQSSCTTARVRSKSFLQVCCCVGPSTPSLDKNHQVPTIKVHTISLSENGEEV

[6] = biological target: T3, 5-hydroxytryptamine receptor 2C (Homo sapiens) (UniProt P28335); experiment: Antagonist activity at human 5-HT2C receptor expressed in HEK293 cells assessed as inhibition of serotonin-induced receptor activation preincubated for 15 mins followed by serotonin addition and measured after 1 hr by TGFalpha shedding assay; assay type: functional, cell-based
T3 sequence (whole entry): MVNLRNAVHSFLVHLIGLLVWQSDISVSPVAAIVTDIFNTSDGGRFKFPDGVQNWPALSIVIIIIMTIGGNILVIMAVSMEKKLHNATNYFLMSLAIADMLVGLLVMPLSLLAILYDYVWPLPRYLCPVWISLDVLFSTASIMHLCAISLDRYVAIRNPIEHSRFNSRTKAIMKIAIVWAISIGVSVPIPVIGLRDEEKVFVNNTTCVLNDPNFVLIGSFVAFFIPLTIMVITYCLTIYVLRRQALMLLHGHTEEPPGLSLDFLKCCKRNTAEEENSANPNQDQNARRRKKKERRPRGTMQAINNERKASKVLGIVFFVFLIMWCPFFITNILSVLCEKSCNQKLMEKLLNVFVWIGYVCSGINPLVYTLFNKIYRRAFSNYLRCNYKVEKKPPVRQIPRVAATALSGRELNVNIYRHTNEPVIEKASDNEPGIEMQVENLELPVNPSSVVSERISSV
Procedure, shortened: as §2, with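 “°C. Readout was supernatant/total AP activity (p-nitrophenol, 405 nm), normalised to maximal agonist response, in triplicate.” for “°C.”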

[7] = species on record: Homo sapiens; experiment: Selectivity ratio of Kb for human 5-HT2B receptor to Kb for human 5-HT2A receptor; procedure, shortened: as §1
[8] = species on record: Homo sapiens; experiment: Selectivity ratio of Kb for human 5-HT2B receptor to Kb for human 5-HT2C receptor; procedure, shortened: as §1
[9] = species on record: Homo sapiens; experiment: Selectivity ratio of Kb for human adrenergic alpha1D receptor to Kb for human adrenergic alpha1B receptor; procedure, shortened: as §1
[10] = biological target: Serotonin 2 receptors; 5-HT2a & 5-HT2c (Homo sapiens) (UniProt P28223+P28335); experiment: Selectivity ratio of Kb for human 5-HT2C receptor to Kb for human 5-HT2A receptor; procedure, shortened: as §1
[11] = species on record: Homo sapiens; experiment: Selectivity ratio of Kb for human adrenergic alpha1A receptor to Kb for human 5-HT2A receptor; procedure, shortened: as §1
[12] = biological target: T4, Alpha-1D adrenergic receptor (Homo sapiens) (UniProt P25100); experiment: Antagonist activity at human adrenergic alpha1D receptor expressed in HEK293 cells assessed as inhibition of noradrenaline-induced receptor activation preincubated for 15 mins followed by noradrenaline addition and measured after 1 hr by TGFalpha shedding assay
T4 sequence (whole entry): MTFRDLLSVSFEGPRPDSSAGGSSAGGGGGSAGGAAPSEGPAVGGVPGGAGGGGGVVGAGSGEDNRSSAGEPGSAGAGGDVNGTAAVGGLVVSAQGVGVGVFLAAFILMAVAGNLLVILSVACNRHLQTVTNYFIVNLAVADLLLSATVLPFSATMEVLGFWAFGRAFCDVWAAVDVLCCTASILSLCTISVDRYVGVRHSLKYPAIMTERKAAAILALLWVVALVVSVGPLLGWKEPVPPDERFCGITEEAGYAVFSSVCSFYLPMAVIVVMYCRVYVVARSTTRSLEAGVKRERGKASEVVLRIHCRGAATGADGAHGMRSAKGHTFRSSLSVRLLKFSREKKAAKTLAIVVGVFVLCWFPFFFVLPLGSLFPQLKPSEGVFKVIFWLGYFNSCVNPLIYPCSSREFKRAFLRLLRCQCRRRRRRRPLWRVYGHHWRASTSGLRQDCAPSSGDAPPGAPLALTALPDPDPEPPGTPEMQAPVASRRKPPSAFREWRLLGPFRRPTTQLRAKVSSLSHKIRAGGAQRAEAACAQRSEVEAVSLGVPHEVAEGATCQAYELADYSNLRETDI

[13] = biological target: 5-hydroxytryptamine receptor 2A (Homo sapiens) (UniProt P28223); experiment: Antagonist activity at human 5-HT2A receptor expressed in HEK293 cells assessed as inhibition of serotonin-induced receptor activation preincubated for 15 mins followed by serotonin addition and measured after 1 hr by TGFalpha shedding assay; assay type: functional, cell-based; procedure, shortened: as §2
[14] = species on record: Homo sapiens; experiment: Selectivity ratio of Kb for human adrenergic alpha1A receptor to Kb for human 5-HT2C receptor; procedure, shortened: as §1
[15] = species on record: Homo sapiens; experiment: Selectivity ratio of Kb for human adrenergic alpha1B receptor to Kb for human 5-HT2C receptor; procedure, shortened: as §1
[16] = species on record: Homo sapiens; experiment: Selectivity ratio of Kb for human adrenergic alpha1D receptor to Kb for human 5-HT2C receptor; procedure, shortened: as §1
[17] = biological target: T5, Alpha-1A adrenergic receptor (Homo sapiens, UniProt P35348); experiment: Displacement of [125I]-HEAT from human adrenergic alpha1A receptor expressed in rat-1 cells; assay type: cell-based
T5 sequence (P35348 whole entry): T2 sequence (whole entry)

[18] = biological target: T6, Alpha-1D adrenergic receptor (Homo sapiens, UniProt P25100); experiment: Displacement of [125I]-HEAT from human adrenergic alpha1D receptor expressed in rat-1 cells; assay type: cell-based
T6 sequence (P25100 whole entry): T4 sequence (whole entry)

[19] = species on record: Homo sapiens; experiment: Selectivity ratio of Kb for human adrenergic alpha1B receptor to Kb for human 5-HT2A receptor; procedure, shortened: as §1
[20] = biological target: T7, Alpha-1B adrenergic receptor (Homo sapiens, UniProt P35368); experiment: Displacement of [125I]-HEAT from human adrenergic alpha1B receptor expressed in rat-1 cells; assay type: cell-based
T7 sequence (P35368 whole entry): T1 sequence (whole entry)

[21] = species on record: Homo sapiens; experiment: Selectivity ratio of Kb for human adrenergic alpha1D receptor to Kb for human 5-HT2A receptor; procedure, shortened: as §1

Chain of 5-hydroxytryptamine receptor 2A (Homo sapiens) (P28223 whole entry): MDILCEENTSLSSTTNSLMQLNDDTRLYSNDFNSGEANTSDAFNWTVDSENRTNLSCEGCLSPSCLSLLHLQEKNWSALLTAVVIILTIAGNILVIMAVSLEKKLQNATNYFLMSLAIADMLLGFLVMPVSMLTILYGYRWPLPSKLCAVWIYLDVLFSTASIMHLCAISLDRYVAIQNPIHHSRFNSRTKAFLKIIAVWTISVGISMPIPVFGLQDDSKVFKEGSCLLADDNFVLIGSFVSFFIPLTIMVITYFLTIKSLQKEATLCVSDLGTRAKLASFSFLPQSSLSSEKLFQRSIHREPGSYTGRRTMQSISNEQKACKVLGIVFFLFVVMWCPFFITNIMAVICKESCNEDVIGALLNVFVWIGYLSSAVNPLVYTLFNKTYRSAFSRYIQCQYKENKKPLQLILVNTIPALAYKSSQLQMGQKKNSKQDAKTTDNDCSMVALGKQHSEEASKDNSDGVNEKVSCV
Chain of Serotonin 2 receptors; 5-HT2a & 5-HT2c (Homo sapiens) (P28223 whole entry, looked up, one chain of several): as the sequence (P28223 whole entry) above
Chain of 5-hydroxytryptamine receptor 2B (Homo sapiens) (P41595 whole entry): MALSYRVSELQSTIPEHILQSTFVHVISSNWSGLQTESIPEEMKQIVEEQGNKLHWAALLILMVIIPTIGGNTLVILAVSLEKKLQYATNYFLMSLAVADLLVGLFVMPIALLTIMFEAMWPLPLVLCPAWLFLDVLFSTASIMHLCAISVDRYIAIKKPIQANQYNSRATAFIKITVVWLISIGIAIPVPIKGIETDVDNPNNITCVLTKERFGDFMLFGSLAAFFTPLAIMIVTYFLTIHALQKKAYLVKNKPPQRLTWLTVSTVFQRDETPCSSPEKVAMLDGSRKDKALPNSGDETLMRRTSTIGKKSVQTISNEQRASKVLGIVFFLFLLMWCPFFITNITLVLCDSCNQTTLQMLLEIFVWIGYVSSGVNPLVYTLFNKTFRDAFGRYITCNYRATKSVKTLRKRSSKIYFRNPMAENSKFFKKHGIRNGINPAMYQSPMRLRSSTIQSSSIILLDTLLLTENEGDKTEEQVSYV

SMILES | Selectivity ratio [1] | Kb [2] [nM] | pKb [2] | Selectivity ratio [3] | Kb [4] [nM] | pKb [4] | Kb [5] [nM] | pKb [5] | Kb [6] [nM] | pKb [6] | Selectivity ratio [7] | Selectivity ratio [8] | Selectivity ratio [9] | Selectivity ratio [10] | Selectivity ratio [11] | Kb [12] [nM] | pKb [12] | Kb [13] [nM] | pKb [13] | other results
COc1cc2c3c(c1OC)-c1ccccc1C[C@H]3N(C)CC2 | 4 | 31 | 7.51 | 2 | 60.6 | 7.22 | 37.8 | 7.31 to 7.42 | 36.4 | 7.44 | 0.5 | 1 | 3 | 0.6 | 1 | 165 | 6.78 | 65.3 | 7.18 to 7.26 | 
CN1CCc2cc3c(c4c2[C@H]1Cc1ccccc1-4)OCO3 | 0.1 | 84 | 7.08 | 0.8 | 266 | 6.57 | 338 | 6.38 to 6.47 | 15.1 | 7.82 | 8 | 6 | 0.2 | 1 | 32 | 46 | 7.34 | 10.8 | 7.88 to 7.97 | Selectivity ratio [14]: 18 to 32; Selectivity ratio [15]: 18 to 32; Selectivity ratio [16]: 3 to 4; Ki [17]: 251 nM; Ki [18]: 631 nM; Selectivity ratio [19]: 18 to 32; Ki [20]: 3160 nM; Selectivity ratio [21]: 3 to 4
COc1cc2c3c(c1OC)-c1ccccc1C[C@@H]3N(C)CC2 | 2 | 41.7 | 7.38 | 5 | 316 | 6.5 | 67.1 | 6.91 to 7.17 | 30.9 | 7.51 | 0.5 | 1 | 0.4 | 0.4 | 1 | 116 | 6.94 | 84.3 | 6.85 to 7.07 | 
CN1CCc2cc3c(c4c2[C@@H]1Cc1ccccc1-4)OCO3 | 1 | 92.7 | 7.03 | 2 | 154 | 6.81 | 86 | 6.62 to 7.07 | 76.9 | 7.12 | 2 | 1 | 0.6 | 2 | 3 | 92.2 | 7.04 | 42.9 | 7.06 to 7.37 | 
